ChEMBL document CHEMBL1156077, “Piperazinyl-glutamate-pyrimidines as potent P2Y12 antagonists for inhibition of platelet aggregation” (Bioorg Med Chem Lett, 2009)
Active and inactive are the calls of the source. No cut-off for these calls is given here.

How the values were obtained:
P2Y purinoceptor 12 [1] = target: T1, P2Y purinoceptor 12 (Homo sapiens, UniProt Q9H244); assay: Binding affinity at human recombinant P2Y12 receptor expressed in CHO cells by radioligand binding assay; format: cell-based
T1 sequence (Q9H244 whole entry): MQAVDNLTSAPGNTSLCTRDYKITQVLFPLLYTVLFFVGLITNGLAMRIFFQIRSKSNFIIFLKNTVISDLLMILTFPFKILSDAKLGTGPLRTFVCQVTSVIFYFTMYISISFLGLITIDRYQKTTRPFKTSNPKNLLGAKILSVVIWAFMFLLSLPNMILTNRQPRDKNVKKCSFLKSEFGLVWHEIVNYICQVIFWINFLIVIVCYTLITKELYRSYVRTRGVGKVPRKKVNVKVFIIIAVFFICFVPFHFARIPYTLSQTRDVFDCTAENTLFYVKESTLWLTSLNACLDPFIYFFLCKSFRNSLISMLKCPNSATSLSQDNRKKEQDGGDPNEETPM
Outline: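 Washed membranes from CHO cells transfected with synthetic human P2Y12 gene. Compounds as 7-point threefold dilutions, triplicate, 1 h at room temperature. Nonspecific binding defined with 300 nM 2-MeSADP. Filtered, washed with ice-cold Tris pH 7.4. Single-site fit; IC50 converted to Ki by Cheng–Prusoff, geometric mean of n≥2.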

P2Y purinoceptor 12 [2] = target: T1, P2Y purinoceptor 12; assay: Binding affinity at human recombinant P2Y12 receptor expressed in CHO cells by radioligand binding assay in presence of 0.4% human serum albumin; format: cell-based
Outline: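 Membranes from CHO cells transfected with a synthetic human P2Y12 gene, with 0.4% human serum albumin added to the binding buffer (50 mM Tris, 100 mM NaCl, 1 mM EDTA). Seven-point threefold dilutions were run in triplicate, 1 h at room temperature, then filtered. Ki from IC50 by Cheng-Prusoff.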

[3] = Selectivity for human P2Y12 receptor over P2Y13
[4] = Selectivity for human P2Y12 receptor over P2Y1
P2Y purinoceptor 12 [5] = target: T1, P2Y purinoceptor 12; assay: Ratio of compound IC50 to thienopyrimidine IC50 for P2Y12 receptor in human platelet rich plasma assessed as inhibition of ADP-induced platelet aggregation by light transmission aggregometry
Outline: (§1)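 Human platelet-rich plasma was pre-incubated 5 min at 37 °C with compound across seven concentrations (10 down to 0.156). Aggregation was started with ADP (20, final) and followed by light transmission at 626 nm for 15 min at 37 °C. Duplicate concentration-response data were read at the 15-min end-point. IC50 was divided by the IC50 of the thienopyrimidine reference run on the same plate.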

P2Y purinoceptor 12 [6] = target: T1, P2Y purinoceptor 12; assay: Ratio of compound IC50 to AZD-6140 IC50 for P2Y12 receptor in human platelet rich plasma assessed as inhibition of ADP-induced platelet aggregation by light transmission aggregometry
Outline: as §1, with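 “AZD-6140” for “the thienopyrimidine reference”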

Liver microsomes [7] = assay: Metabolic stability in rat liver microsomes assessed as compound remaining; format: ADME, Microsome
Outline: (§2)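 Compounds incubated 30 min with human or rat liver microsomes; percent of parent compound remaining measured.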

Liver microsomes [8] = assay: Metabolic stability in human liver microsomes assessed as compound remaining; format: ADME, Microsome; outline: as §2
CYP1A2 = target: T2, CYP1A2 (Homo sapiens, UniProt P05177); assay: Inhibition of CYP1A2 at 3 uM after 30 mins; format: ADME
T2 sequence (P05177 whole entry): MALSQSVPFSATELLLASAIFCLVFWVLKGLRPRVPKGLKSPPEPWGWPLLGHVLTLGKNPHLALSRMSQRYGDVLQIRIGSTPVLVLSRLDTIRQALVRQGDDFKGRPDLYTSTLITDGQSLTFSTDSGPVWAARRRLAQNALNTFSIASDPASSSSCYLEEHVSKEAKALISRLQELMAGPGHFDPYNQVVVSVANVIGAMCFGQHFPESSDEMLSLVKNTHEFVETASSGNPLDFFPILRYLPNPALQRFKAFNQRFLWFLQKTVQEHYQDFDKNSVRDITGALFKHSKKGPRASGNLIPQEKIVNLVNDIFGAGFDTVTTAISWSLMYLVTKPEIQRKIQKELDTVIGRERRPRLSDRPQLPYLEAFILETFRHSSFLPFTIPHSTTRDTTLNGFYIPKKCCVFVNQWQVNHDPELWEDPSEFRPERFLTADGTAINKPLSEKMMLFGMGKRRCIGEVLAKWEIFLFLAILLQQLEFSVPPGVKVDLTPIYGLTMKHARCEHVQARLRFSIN
Outline: (§3)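 Each CYP isoform assayed separately at a single 3 µM compound concentration in duplicate, with at least one isoform-specific positive control inhibitor. Incubation 30 min at 37 °C; end-point measurement gives percent inhibition.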

CYP2C9 = CYP2C9 (Homo sapiens, UniProt P11712); assay: Inhibition of CYP2C9 at 3 uM after 30 mins; format: ADME; outline: as §3
Chain of CYP2C9 (P11712 whole entry): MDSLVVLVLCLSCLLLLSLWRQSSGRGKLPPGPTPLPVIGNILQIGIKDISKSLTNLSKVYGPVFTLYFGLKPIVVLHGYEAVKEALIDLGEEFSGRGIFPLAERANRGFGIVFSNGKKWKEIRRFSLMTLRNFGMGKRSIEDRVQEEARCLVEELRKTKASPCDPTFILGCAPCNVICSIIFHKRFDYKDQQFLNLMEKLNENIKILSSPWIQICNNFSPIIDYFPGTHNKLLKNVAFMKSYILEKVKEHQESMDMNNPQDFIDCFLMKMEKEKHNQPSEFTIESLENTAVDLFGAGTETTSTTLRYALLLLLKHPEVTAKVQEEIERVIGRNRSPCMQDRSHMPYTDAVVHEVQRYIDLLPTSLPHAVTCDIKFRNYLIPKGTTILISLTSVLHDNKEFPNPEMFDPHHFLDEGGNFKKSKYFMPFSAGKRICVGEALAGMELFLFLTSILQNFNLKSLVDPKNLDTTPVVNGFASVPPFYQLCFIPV

CYP2D6 = CYP2D6 (Homo sapiens, UniProt P10635); assay: Inhibition of CYP2D6 at 3 uM after 30 mins; format: ADME; outline: as §3
Chain of CYP2D6 (P10635 whole entry): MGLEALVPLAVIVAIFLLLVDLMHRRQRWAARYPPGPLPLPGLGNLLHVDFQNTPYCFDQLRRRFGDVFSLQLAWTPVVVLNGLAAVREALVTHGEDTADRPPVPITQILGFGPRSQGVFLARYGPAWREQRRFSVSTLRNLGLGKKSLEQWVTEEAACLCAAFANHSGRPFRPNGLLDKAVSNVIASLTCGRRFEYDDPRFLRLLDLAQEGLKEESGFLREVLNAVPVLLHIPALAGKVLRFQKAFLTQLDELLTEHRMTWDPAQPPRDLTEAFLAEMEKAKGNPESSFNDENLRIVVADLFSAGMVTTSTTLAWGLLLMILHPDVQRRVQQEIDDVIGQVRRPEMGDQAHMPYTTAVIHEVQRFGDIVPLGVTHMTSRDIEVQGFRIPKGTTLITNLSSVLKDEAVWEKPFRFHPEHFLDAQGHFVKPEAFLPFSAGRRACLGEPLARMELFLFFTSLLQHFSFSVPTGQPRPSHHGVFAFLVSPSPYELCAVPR

CYP3A4 = CYP3A4 (Homo sapiens, UniProt P08684); assay: Inhibition of CYP3A4 at 3 uM after 30 mins; format: ADME; outline: as §3
Chain of CYP3A4 (P08684 whole entry): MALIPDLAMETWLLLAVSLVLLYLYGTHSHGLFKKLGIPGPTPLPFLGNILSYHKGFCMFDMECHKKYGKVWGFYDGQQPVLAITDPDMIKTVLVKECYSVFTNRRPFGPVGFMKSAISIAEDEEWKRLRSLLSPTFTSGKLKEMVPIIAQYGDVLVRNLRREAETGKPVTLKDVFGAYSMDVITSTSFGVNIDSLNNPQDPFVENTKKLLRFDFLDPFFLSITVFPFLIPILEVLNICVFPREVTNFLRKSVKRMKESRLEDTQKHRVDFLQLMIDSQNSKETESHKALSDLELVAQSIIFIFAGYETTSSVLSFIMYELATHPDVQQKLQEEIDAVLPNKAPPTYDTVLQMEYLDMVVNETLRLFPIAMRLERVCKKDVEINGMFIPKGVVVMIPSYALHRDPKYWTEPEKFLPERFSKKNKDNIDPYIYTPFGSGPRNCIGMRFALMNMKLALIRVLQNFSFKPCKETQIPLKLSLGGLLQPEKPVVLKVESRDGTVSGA

hERG (KCNH2) = hERG (KCNH2) (Homo sapiens, UniProt Q12809); assay: Displacement of Cy3B-tagged N-desmethyl dofetilide from human ERG expressed in HEK cells at 10 uM after 120 mins; format: cell-based, HEK293; details: HEK cells that express human ERG, probe Cy3B-tagged N-desmethyl dofetilide
Chain of hERG (KCNH2) (Q12809 whole entry): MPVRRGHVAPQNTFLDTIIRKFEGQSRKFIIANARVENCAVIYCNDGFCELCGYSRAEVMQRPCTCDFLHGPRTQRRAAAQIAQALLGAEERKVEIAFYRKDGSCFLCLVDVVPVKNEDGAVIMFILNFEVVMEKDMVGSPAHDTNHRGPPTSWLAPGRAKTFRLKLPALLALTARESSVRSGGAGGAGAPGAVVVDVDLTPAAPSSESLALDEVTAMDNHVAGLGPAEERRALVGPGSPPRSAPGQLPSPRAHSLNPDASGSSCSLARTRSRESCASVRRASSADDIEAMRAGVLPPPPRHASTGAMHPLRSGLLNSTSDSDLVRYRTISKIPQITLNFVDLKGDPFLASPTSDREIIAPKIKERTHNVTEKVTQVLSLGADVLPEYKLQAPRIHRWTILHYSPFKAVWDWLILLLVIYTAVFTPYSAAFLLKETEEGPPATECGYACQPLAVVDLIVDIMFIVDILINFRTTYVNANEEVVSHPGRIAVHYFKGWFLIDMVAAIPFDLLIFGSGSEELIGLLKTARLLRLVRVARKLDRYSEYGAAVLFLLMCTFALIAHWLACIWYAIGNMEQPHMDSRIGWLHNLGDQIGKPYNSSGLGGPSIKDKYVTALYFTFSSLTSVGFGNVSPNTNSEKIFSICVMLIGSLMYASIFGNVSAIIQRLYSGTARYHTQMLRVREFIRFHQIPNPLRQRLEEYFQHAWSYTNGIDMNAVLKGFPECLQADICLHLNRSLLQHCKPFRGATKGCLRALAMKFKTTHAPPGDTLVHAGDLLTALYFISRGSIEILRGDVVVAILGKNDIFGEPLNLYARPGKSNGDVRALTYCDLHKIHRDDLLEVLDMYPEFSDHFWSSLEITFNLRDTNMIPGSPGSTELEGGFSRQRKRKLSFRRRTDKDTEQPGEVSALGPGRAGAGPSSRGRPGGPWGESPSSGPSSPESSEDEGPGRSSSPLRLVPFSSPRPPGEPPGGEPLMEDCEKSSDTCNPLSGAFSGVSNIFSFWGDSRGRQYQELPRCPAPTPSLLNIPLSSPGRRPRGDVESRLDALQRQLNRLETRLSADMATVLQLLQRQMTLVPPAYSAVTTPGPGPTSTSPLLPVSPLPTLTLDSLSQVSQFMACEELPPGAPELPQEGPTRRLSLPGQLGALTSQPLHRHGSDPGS
Outline: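 Fluorescence polarization competition assay with HEK-hERG membrane homogenates and Cy3B-tagged N-desmethyl dofetilide tracer. Compound tested at a single 10 µM concentration, 120 min incubation, end-point read for percent inhibition.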

[9] = Effective half life in Sprague-Dawley rat at 2 mg/kg, iv and 5 mg/kg, po; format: ADME, organism-based; details: in vivo
[10] = Clearance in Sprague-Dawley rat at 2 mg/kg, iv and 5 mg/kg, po; format: ADME, organism-based; details: in vivo
[11] = Volume of distribution at steady state in Sprague-Dawley rat at 2 mg/kg, iv and 5 mg/kg, po; format: ADME, organism-based; details: in vivo, read-out: Vdss
[12] = Oral bioavailability in Sprague-Dawley rat at 5 mg/kg; format: ADME, organism-based; details: in vivo

Row | SMILES | Ki (P2Y purinoceptor 12 [1]) [nM] | Activity (P2Y purinoceptor 12 [2]) | fold change (FC) [3] | fold change (FC) [4] | Ratio IC50 (P2Y purinoceptor 12 [5]) | Ratio IC50 (P2Y purinoceptor 12 [6]) | Stability (Liver microsomes [7]) [%] | Stability (Liver microsomes [8]) [%] | inhibition at 0.5 h, 3 µM (CYP1A2) [%] | inhibition at 0.5 h, 3 µM (CYP2C9) [%] | inhibition at 0.5 h, 3 µM (CYP2D6) [%] | inhibition at 0.5 h, 3 µM (CYP3A4) [%] | inhibition at 2 h, 10 µM (hERG (KCNH2)) [%] | half-life [9] [min] | clearance [10] [mL/min/kg] | Vd [11] [L/kg] | bioavailability [12] [%]
1 | CCCCCOC(=O)N1CCN(C(=O)[C@H](CCC(=O)O)NC(=O)c2cc(SC(C)(C)C)nc(-c3ccccc3)n2)CC1 | 42 | inactive | > 340 | > 340 | – | – | – | – | – | – | – | – | – | – | – | – | –
2 | CCCCCOC(=O)N1CCN(C(=O)[C@H](CCC(=O)O)NC(=O)c2cc(SC3CCCC3)nc(-c3ccccc3)n2)CC1 | 17 | inactive | > 340 | > 340 | – | – | – | – | – | – | – | – | – | – | – | – | –
3 | CCCCCOC(=O)N1CCN(C(=O)[C@H](CCC(=O)O)NC(=O)c2cc(SCCO)nc(-c3ccccc3)n2)CC1 | 4.5 | inactive | > 340 | > 340 | – | – | – | – | – | – | – | – | – | – | – | – | –
4 | CCCCCOC(=O)N1CCN(C(=O)[C@H](CCC(=O)O)NC(=O)c2cc(N3CCC(CN)CC3)nc(-c3ccccc3)n2)CC1 | 3 | – | > 340 | > 340 | 0.1 | 0.6 | > 80 | > 80 | < 25 | < 25 | < 25 | < 25 | < 25 | 102 | 33 | 4.9 | 1
5 | CCCCCOC(=O)N1CCN(C(=O)[C@H](CCC(=O)O)NC(=O)c2cc(N3CCC(C(=O)N4CCCC4)CC3)nc(-c3ccccc3)n2)CC1 | 0.46 | – | > 340 | > 340 | 0.06 | 0.4 | > 80 | > 80 | < 25 | < 25 | < 25 | < 25 | < 25 | 48 | 2 | 0.2 | 13
6 | CCCCCOC(=O)N1CCN(C(=O)[C@H](CCC(=O)O)NC(=O)c2cc(SC3CCCCC3)nc(-c3ccccc3)n2)CC1 | 70 | inactive | > 340 | > 340 | – | – | – | – | – | – | – | – | – | – | – | – | –
7 | CCCCOC(=O)N1CCN(C(=O)[C@H](CCC(=O)O)NC(=O)c2cc(N3CCC(C(=O)NCC)CC3)nc(-c3ccccc3)n2)CC1 | 0.38 | – | > 340 | > 340 | 0.1 | 0.6 | > 80 | > 80 | < 25 | < 25 | < 25 | < 25 | < 25 | 6 | 16 | 0.3 | 7
8 | CCCCCOC(=O)N1CCN(C(=O)[C@H](CCC(=O)O)NC(=O)c2cc(N3CCC(CNC)CC3)nc(-c3ccccc3)n2)CC1 | 1.2 | – | > 340 | > 340 | 0.1 | 0.7 | > 80 | > 80 | < 25 | < 25 | < 25 | < 25 | < 25 | 42 | 31 | 2 | 2
9 | CCCCCOC(=O)N1CCN(C(=O)[C@H](CCC(=O)O)NC(=O)c2cc(N3CCC(C(=O)N(CC)CC)CC3)nc(-c3ccccc3)n2)CC1 | 1.5 | – | > 340 | > 340 | 0.1 | 0.6 | > 80 | > 80 | < 25 | < 25 | < 25 | < 25 | < 25 | 24 | 6 | 0.21 | 38
10 | CCCCCOC(=O)N1CCN(C(=O)[C@H](CCC(=O)O)NC(=O)c2cc(SCC(F)(F)F)nc(-c3ccccc3)n2)CC1 | 22 | inactive | > 340 | > 340 | – | – | – | – | – | – | – | – | – | – | – | – | –
11 | CCCCCOC(=O)N1CCN(C(=O)[C@H](CCC(=O)O)NC(=O)c2cc(N3CCC(C(=O)NCC)CC3)nc(-c3ccccc3)n2)CC1 | 0.6 | – | > 340 | > 340 | 0.2 | 1.5 | > 80 | > 80 | < 25 | < 25 | < 25 | < 25 | < 25 | 18 | 8 | 0.2 | 8
12 | CCCCCOC(=O)N1CCN(C(=O)[C@H](CCC(=O)O)NC(=O)c2nc(-c3ccccc3)cc(N3CCC(COC)CC3)n2)CC1 | 12 | – | > 340 | > 340 | 1.4 | 9.5 | > 80 | > 80 | < 25 | < 25 | < 25 | < 25 | < 25 | 18 | 6 | 0.15 | 6
